A selection: hits, their analogues and other compounds. The true share with any hit is near 2.3%.
OXTR potentiate – human OXTR potentiation | P30559 | CHO-OTR cells, Fluo-8 calcium fluorescence, potentiator mode; 0% = oxytocin EC15, 100% = EC100 | activation, % at 3 µM | actives 0.061% (n = 320,000) | AID 2445;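 active = activation above that plate's cutoff, the mean activation of tested compounds plus 3 SD, cut at about 6.6% in these data, passing the limit was not always enough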;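 note: 100% uses oxytocin at 75 nM as the full agonist control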
Target sequence (P30559 whole entry, looked up): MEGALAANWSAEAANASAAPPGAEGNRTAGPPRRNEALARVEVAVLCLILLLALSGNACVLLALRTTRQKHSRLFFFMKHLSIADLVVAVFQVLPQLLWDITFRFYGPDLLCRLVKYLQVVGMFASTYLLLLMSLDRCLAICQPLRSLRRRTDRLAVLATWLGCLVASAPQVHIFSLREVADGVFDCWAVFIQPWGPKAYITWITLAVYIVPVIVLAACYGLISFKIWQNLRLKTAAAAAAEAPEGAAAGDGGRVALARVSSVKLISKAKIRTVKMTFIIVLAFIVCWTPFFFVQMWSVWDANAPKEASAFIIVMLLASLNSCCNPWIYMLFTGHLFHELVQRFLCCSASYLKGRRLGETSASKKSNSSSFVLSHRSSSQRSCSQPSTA
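Dosing: Single dose, 3.0 µM nominal final compound concentration | Material: Human OTR in CHO cells | Technique: Kinetic Fluo-8 calcium fluorescence | Benchmarks: EC15 oxytocin alone as 0%, 75 nM oxytocin as 100% | Probe or stimulus: Oxytocin at about EC15, sub-maximal agonist stimulus | Incubation: Compound 6 min at room temperature before oxytocin, 100 s read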
V1aR counter – counter-screen for oxytocin receptor agonists: human V1a receptor agonists | P37288 | CHO-V1R cells, Fluo-8 calcium fluorescence, agonist mode; 0% DMSO, 100% 3 nM vasopressin | activation, % at 3 µM | actives 0.25% (n = 320,000);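 active = activation above the mean activation of all tested compounds plus 3 SD, per screening run, cut at about 20% in these data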;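 note: signal is peak over basal fluorescence ratio across a 100 second FLIPR read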
TAAR1 antagonist – antagonists of human TAAR1. CHO RD-HGA16 TAAR1, Fluo-8 calcium fluorescence, antagonist. inhibition, % at 3 µM. actives 1.5% (n = 360,000). Q96RJ0;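 active = inhibition above a per-plate cutoff, the mean inhibition of test compounds on that plate plus 3 SD, cut at about 49% in these data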;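 note: 0% = DMSO plus EC80 beta-PEA response and 100% = DMSO alone without agonist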
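Test system: hTAAR1-expressing CHO RD-HGA16 cells, Gα16-coupled; Probe or stimulus: EC80 β-phenethylamine stimulus; Compound dosing: single nominal final test compound concentration of 3 µM; Timing: 140 s kinetic read after compound, 140 s after agonist; Signal: Fluo-8 calcium-sensitive fluorescence; Measure: % inhibition of agonist calcium response; Controls: DMSO and EC80 PEA controls.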
OXTR ag – activates the human oxytocin receptor | activation, % at 3 µM | actives 0.32% (n = 320,000) | CHO-OTR cells, Fluo-8 calcium fluorescence; normalized: DMSO 0%, oxytocin 100% | AID 2435;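 active = activation above the mean of all tested compounds plus 3 SD, cutoff set per screening run, cut at about 20% in these data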;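 note: peak over basal fluorescence ratio from a 100 s FLIPR kinetic read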
TAAR1 agonist – human TAAR1 agonism; actives 0.99% (n = 360,000); CHO RD-HGA16 TAAR1, Fluo-8 calcium fluorescence; vehicle wells 0%, saturating PEA agonist 100%; activation, % at 3 µM; AID 624467;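 active = activation above the mean activation of all test compounds in the run plus 3 SD, cut at about 38% in these data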
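Signal – calcium-sensitive Fluo-8 signal, excitation 470-495, emission 515-575 nm · System – RD-HGA16 (CHO) cells co-expressing Gα16 and hTAAR1 · Incubation – 17-24 h seeding, 75 min 37 °C dye, 30 min RT · Compound dosing – 3 µM single concentration · Repeats – no replicates (n 1)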
An asterisk follows results filed as active; . = no result shown; ! = not active in a repeat.

SMILES	OXTR potentiate	V1aR counter	TAAR1 antagonist	OXTR ag	TAAR1 agonist
CCCCNc1nc(NCc2ccccc2)nc2ccccc12	.	.	92*	.	78*
CC1Sc2ccc(S(=O)(=O)N(C)Cc3ccccc3)cc2NC1=O (stereo not drawn)	-13	7	49*	3	7
COc1ccccc1CN1CC(C(=O)NCCN(C)CCc2ccccc2)CCC1=O (stereo not drawn)	10	0	-24	0	39*
CC(C)(C)c1nnc(N/N=C/c2cc(Br)ccc2O)n(N)c1=O	-9	6	68*	4	25
Cc1ccccc1-c1cc(C(=O)Nc2sc(C)c(C)c2C(N)=O)c2ccccc2n1	-11	-1	50*	0	18
CSC1=NSC2=NC(=O)/C(=C/c3coc4ccc(O)cc4c3=O)C(=N)N12	-19	77*	109*	104*	412*
CC(C)c1ccc(/C=C/C(=O)NCCC2=CCCCC2)cc1	-1	1	4	-1	1
CCN1C(N(C)CCc2c[nH]c3ccccc23)=N[C@@H](c2cccc(C(F)(F)F)c2)C(C(=O)OC)=C1C	-10	7	.	23*	.
CC(C)c1ccc2c(c1)CC[C@H]1[C@](C)(CN)CCC[C@]21C	.	.	-2	.	38*!
CC(=O)c1c(C)[nH]c(C(=O)OCCCCN2C(=O)c3ccccc3C2=O)c1C	-24	12	72*	19	21
CCS(=O)(=O)Nc1ccc(C2=NN(C(=O)c3ccco3)C(c3ccc(C)cc3)C2)cc1 (stereo not drawn)	11*	0	.	-1	.
CC1(C)S[C@@H]2C(C(=O)OCc3ccccc3)NC(=O)N2C1C(=O)OCc1ccccc1 (stereo partly drawn)	-10	2	51*	1	9
CCCOc1ccc(CCc2n[nH]c(=S)n2Cc2ccccc2)cc1	-13	3	51*	-1	0
CCOc1ccc(-c2c(C(=O)N/N=C/c3ccncc3)nnn2-c2nonc2N)cc1	-6	5	-29	0	13
CN(C(=O)c1cccc(NC(=O)Cc2ccc(NC(=O)C3CCCN(C(=O)c4ccccc4)C3)cc2)c1)C1CC1 (stereo not drawn)	.	.	-32	.	3
Cc1cc(C(=O)COC(=O)c2ccc(Cl)c(S(N)(=O)=O)c2)c(C)n1C1CC1	-5	1	49*	2	10
CN(C)c1ccc(C(=O)/C=C/c2cccnc2)cc1	-1	-1	-4	-1	0
O=[N+]([O-])c1ccc(C2OCCO2)cc1CS(=O)(=O)c1ccccc1	-8	0	6	1	3
Cc1nn(-c2cccc(Cl)c2)nc1C(=O)Nc1cccc(C(=O)NC2CC2)c1	-8	1	46	-1	6
COC(=O)C1=C(C)N(Cc2cccc(C(F)(F)F)c2)C(=NCc2ccccc2C(F)(F)F)NC1c1cccc(F)c1 (stereo not drawn)	.	.	3	.	6
C=CCC[C@H](Cc1ccc(F)cc1)C(=O)OC[C@@H](C)NC(=O)[C@@H](CC=C)CC(=O)N[C@H](CO)Cc1ccccc1	-8	3	51*	-1	17
CCCN(CC(=O)Nc1ccccc1OC)C(=O)c1ccc2[nH]c3c(c2c1)CC(C)CC3 (stereo not drawn)	-6	2	51*	0	15
CCOC(=O)CSc1nnc(CNc2ccc(Cl)cc2)n1-c1ccccc1	-11	9	52*	15	16
CCC(NC(=O)c1cc(COc2ccc(F)cc2Cl)on1)c1ccncc1 (stereo not drawn)	.	.	24	.	43*
O=C(CSc1n[nH]c(-c2ccc(Br)cc2)n1)NC1CCCC1	-6	7	67*	4	43*
SMILES	OXTR potentiate	V1aR counter	TAAR1 antagonist	OXTR ag	TAAR1 agonist
CCOC(=O)c1cnc2cc(-c3ccc(C)cc3)nn2c1C	.	.	-14	.	4
COC(=O)/C=C1\OCc2cccc(C)c21	.	.	-1	.	0
COc1cc(/C=N/Nc2nc(Nc3ccc(C)cc3)nc(-n3nc(C)cc3C)n2)cc(OC)c1OC	-6	-1	39	-1	10
Cc1onc(-c2ccccc2)c1C(=O)Nc1nc(-c2ccc(F)c(F)c2)cs1	7	2	-2	0	39*
Cn1nc(C(=O)OCC(=O)c2ccc[nH]2)c2ccccc2c1=O	-6	1	-5	0	2
Cc1ccccc1OCCn1ccnc1	-2	1	3	1	1
CCCCCC(=O)N1C[C@H](n2cc(-c3ccc(F)cc3)nn2)[C@@H](O)C[C@@H]1c1ccc(Cl)cc1	.	.	14	.	6
N#Cc1c(NCCCO)nc(NCc2ccccc2)c2c1CCN(Cc1ccccc1)C2	-16	0	55*	-1	17
COc1ccccc1CN1CCNC(=O)C1CC(=O)O (stereo not drawn)	0	1	15	2	5
Cc1cc(=O)oc2ccc(OCC(=O)N(Cc3ccc(F)cc3)Cc3ccco3)cc12	-10	8	70*	5	12
CCc1ccc(CN(Cc2cccnc2)C(=O)/C=C/c2ccc(OC)cc2)cc1	-7	0	-29	-1	-5
CC1(c2ccc(OC(F)F)cc2)NC(=O)N(CC(=O)NC2CCCCC2)C1=O (stereo not drawn)	-6	6	9	5	20
COc1ccc2sc(-c3ccccc3OC)c(-c3ccc(SC)cc3)c2c1	.	.	-28	.	5
COc1cc(C(=O)Oc2cccc(Nc3ncnc4ccccc34)c2)cc(OC)c1OC	-11	6	82*	6	13
C=CC[C@H]1C=C[C@@H](C(C(=O)OC)C(=O)OC)CN1C(C)=O	.	.	0	.	1
CCN(CC(=O)Nc1ccccc1OC)C(=O)c1ccc2[nH]c3c(c2c1)CC(C)CC3 (stereo not drawn)	-11	8	56*	6	24
C=CC[C@@H](CC(=O)N[C@H](CO)Cc1ccccc1)C(=O)N[C@@H](COC(=O)[C@H](CC=C)CC(=O)OC(C)(C)C)Cc1ccccc1	-7	-1	50*	-2	13
COc1ccc(NC(=O)c2cc(-c3cc(F)ccc3OC(C)C)n[nH]2)c(C)c1	.	.	86*	.	45*
COc1ccc(-c2ccc(CN3C(C(C)C)C(=O)N(Cc4cn(CCC5OCCCO5)nn4)CCS3(=O)=O)cc2)cc1OC (stereo not drawn)	.	.	-17	.	7
CN1c2ccccc2C(C)(C)C12C=Nc1c(ccc3ccccc13)O2 (stereo not drawn)	-7	1	43	1	40*
COc1cccc(CN2CCC2(C)C(=O)Nc2cnc3ccccc3c2)c1F (stereo not drawn)	.	.	53*	.	2
CCCCC(=O)Nc1cc([N+](=O)[O-])ccc1Cl	6	-1	-15	-1	2

High-throughput results (PubChem BioAssay)
